Rpn11 inh = Rpn11 (PSMD14) deubiquitinase inhibitors, primary screen, biochemical, fluorescence polarization, uHTS. inhibition, % at 20 µM. human 26S proteasome, Ub4-pepOG fluorescence polarization; 20S core pre-blocked with epoxomicin. AID 588493, 2011. 360,000 compounds, 0.59% hits;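 active = inhibition at 20 µM, scaled to each plate's controls, above about 33%, limit read from the data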
HNF4A DNA FP = change in binding of human HNF4A to DNA, primary screen, biochemical, fluorescence polarization, FITC-DNA; 1 h; Hepatocyte nuclear factor 4-alpha (Homo sapiens), P41235; activity change, % at 10 µM; 360,000 compounds, 0.3% hits; AID 1224865, 2016; in the data active = activity change above about 30%, passing the limit was not always enough
CSN inh = inhibitors of CSN-mediated cullin deneddylation, primary screen, biochemical, fluorescence polarization, uHTS; Purified CSN, SCF-Nedd8-OG deneddylation; inhibition, % at 12.5 µM; 360,000 compounds, 0.38% hits;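 active = pattern-corrected inhibition above about 35%, with an unprinted fluorescence ratio check between 0.5 and 1.5, limit read from the data, passing the limit was not always enough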;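 also: 0% = enzyme with substrate and 100% = substrate without enzyme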
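Assay system: HEK293T-derived human Csn5 enzyme; quantity: 0.24 nM enzyme; medium: Tris/NaCl/DTT buffer, pH 7.5; also added: substrate SCFSkp2-Nedd8OG, 10 nM; doses: 12.5 µM compound; schedule: 90 min reaction at room temperature; signal: FP; read-out: % inhibition of substrate cleavage by Csn5; benchmarks: substrate-only high control, full reaction low control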
TPT1 inh = Candida albicans TPT1 enzyme inhibitors, primary screen, biochemical, fluorescence polarization; 300,000 compounds, 0.81% hits; AID 1962, 2009; inhibition, % at 5 µM; recombinant caTPT1, FP RNA substrate dephosphorylation;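 active = inhibition above the mean of all tested compounds plus 3 SD, set per screening campaign, cut at about 24% in these data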;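 also: plate controls were DMSO alone for no effect and ferristatin control at 100 nM for full effect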
Myeloid diff MLP = induction of myeloid progenitor differentiation, primary screen, cell-based, flow cytometry, MLPCN library. calls only at 10 µM. 360,000 compounds, 1% hits. ER-HoxA9 myeloid progenitors, lysozyme-GFP differentiation;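 active = normalized GFP-positive differentiation at or above the plate's own cutoff, the solvent-only control mean plus 3 SD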;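 also: cells exposed to compound for four days before flow analysis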
caTPT1 confirm = Candida albicans TPT1 inhibitors, confirmation, biochemical, fluorescence polarization, triplicate | AID 2149, 2009 | 2,400 compounds, 74% hits | shares compounds with TPT1 inh | inhibition, % at 5 µM | recombinant caTPT1, RNase T1 coupled;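 active = inhibition above the primary screen limit, the mean inhibition of all tested compounds plus 3 SD, cut at about 25% in these data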
RNase T1 counter = RNase T1 inhibitors, counter-screen for TPT1 inhibitor project, biochemical, fluorescence polarization; RNase T1 cleavage, 1536-well; shares compounds with TPT1 inh; AID 2153, 2009; 2,400 compounds, 83% hits; inhibition, % at 5 µM;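 active = inhibition above the solvent-only control well mean plus 3 SD, limit set per screening run, cut at about 23% in these data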;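 also: plate controls were DMSO wells with enzyme for no effect and wells without RNase T1 for full effect; inhibitors block cleavage so intact labeled substrate keeps polarization high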
Rpn11 confirm = Rpn11 (PSMD14) deubiquitinase inhibitors, confirmation, biochemical, fluorescence polarization, single concentration; inhibition, % at 20 µM; purified human 26S proteasome, Ub4-pepOG fluorescence polarization; proteasome pretreated with epoxomicin; AID 602318, 2012; 1,900 compounds, 29% hits; shares compounds with Rpn11 inh
MMP-2 inh = MMP-2 enzyme inhibition, confirmation, counter-screen for RPN11 inhibitor project, biochemical, fluorescence, single concentration | shares compounds with Rpn11 inh | 1,900 compounds, 4% hits | recombinant MMP-2, FRET peptide cleavage fluorescence | inhibition, % at 20 µM;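 also: human MMP-2 activated beforehand with APMA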
Target sequence (P08253 whole entry, looked up): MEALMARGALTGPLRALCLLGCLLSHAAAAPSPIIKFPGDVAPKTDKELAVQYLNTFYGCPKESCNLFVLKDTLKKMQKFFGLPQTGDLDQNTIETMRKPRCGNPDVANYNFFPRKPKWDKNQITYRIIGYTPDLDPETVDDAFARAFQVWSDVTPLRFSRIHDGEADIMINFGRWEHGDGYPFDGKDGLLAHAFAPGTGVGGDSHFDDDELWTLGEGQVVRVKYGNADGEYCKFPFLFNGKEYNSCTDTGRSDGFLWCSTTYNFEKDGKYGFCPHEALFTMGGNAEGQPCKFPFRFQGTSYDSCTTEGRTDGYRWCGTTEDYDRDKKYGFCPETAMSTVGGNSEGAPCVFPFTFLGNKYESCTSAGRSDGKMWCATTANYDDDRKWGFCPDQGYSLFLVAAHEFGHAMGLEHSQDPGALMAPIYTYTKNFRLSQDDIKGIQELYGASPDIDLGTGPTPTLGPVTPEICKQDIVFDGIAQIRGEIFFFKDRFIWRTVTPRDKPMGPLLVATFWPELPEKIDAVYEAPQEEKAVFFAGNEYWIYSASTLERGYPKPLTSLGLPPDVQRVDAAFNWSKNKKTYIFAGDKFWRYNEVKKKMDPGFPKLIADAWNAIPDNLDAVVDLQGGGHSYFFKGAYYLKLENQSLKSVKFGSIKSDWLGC
Thrombin FP = bovine thrombin protease inhibition, confirmation, counter-screen for Rpn11 inhibitor project, biochemical, fluorescence polarization, single concentration; 1,900 compounds, 13% hits; bovine thrombin cleavage of Ub4-pepOG; inhibition, % at 20 µM; shares compounds with Rpn11 inh;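 active = mean inhibition at least 40% at 20 µM, or signal 3 deviations below plate average, so some actives read negative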;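 also: plate controls were thrombin with DMSO for no effect and buffer wells lacking thrombin for full effect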
* = called active by the depositor; i = inactive; u = inconclusive; x = no result shown; + = active, no number; ! = not active in a repeat. This is a sample that favours compounds with a hit; in the whole collection about 2.3% have one here. Rule as the data show it, unless noted: active = inhibition above about 40%; inactive = the rest.

SMILES	Rpn11 inh	HNF4A DNA FP	CSN inh	TPT1 inh	Myeloid diff MLP	caTPT1 confirm	RNase T1 counter	Rpn11 confirm	MMP-2 inh	Thrombin FP
O=C(c1cnn(-c2ccccc2)c1)c1cc(F)ccc1O	-7.9	4.7	-2.1	0.1	i	x	x	x	x	x
O=C(O)CSc1nc2ccc(Cl)cc2[nH]1	-3.5	-1.2	-2.1	0.2	i	x	x	x	x	x
COc1cc(CN2CCc3ccccc3C2)ccc1O	0.6	-1.4	3.2	-0.5	u	x	x	x	x	x
COc1ccc(-n2c(O)c(/C=N/NS(=O)(=O)c3cc(C)ccc3C)c3ccccc3c2=O)cc1OC	x	146.5	55.6	109.2*	+	94.3*	97.6*	x	x	x
Cc1cc2oc(=O)cc(COC(=O)c3n[nH]c4ccccc34)c2cc1C	3.9	-2.6	-1.9	8.0	i	x	x	x	x	x
Cc1cc(C=C2C(=O)c3ccccc3C2=O)c(C)n1-c1ccc(C(=O)O)cc1	40.5*	2.8	23.9	27.0*	i	34.8*	47.3*	9.3	-21.9	11.9
COC(=O)c1c(SCC(=O)NC2CCCCC2)[nH]c2ccccc2c1=O	90.7*	16.1	20.6	25.2*	i	18.7	29.9*	9.0	-35.2	6.2
CCn1c(SCC(=O)c2c[nH]c3ccccc23)nnc1-c1cccs1	45.8*	19.2	15.5	25.2*	+	24.9*	35.1*	78.5*	-31.7	44.1*
CCN=c1scc(-c2ccc3c(c2)NC(=O)CO3)n1N=C1CCCC1	44.5*!	23.5	6.6	42.9*	u	38.6*	50.4*	18.3	-36.6	20.4
COc1cccc(-n2c(SCC(N)=O)nc3ccccc3c2=O)c1	65.9*	30.0	19.9	40.4*	i	60.2*	74.6*	56.2*	-4.1	19.2
O=C(N/N=C/c1sc(N2CCOCC2)nc1-c1ccccc1)c1cccc(S(=O)(=O)N2CCOCC2)c1	x	24.7	21.2	59.6*	u	60.4*	69.2*	x	x	x
COc1cc(C2C(C#N)=C(N)N(c3ccc(F)cc3)C3=C2S(=O)(=O)CC3)ccc1O (stereo not drawn)	31.3	15.1	13.4	31.8*	+	13.3	26.2*	x	x	x
O=C(Nc1cccc2nsnc12)c1ccc(-c2cccc(Cl)c2)o1	71.6*	27.2	21.1	31.3*	x	30.2*	38.4*	21.2	5.6	9.5
COc1ccccc1NC(=O)CSc1nc(N)c(C#N)cc1C#N	49.8*	19.9	7.3	32.2*	i	38.7*	50.2*	70.7*	-26.1	47.3*
COc1ccc(C=C2NC(=S)NC2=O)cc1	-3.5	1.6	3.9	x	i	x	x	x	x	x
Cc1onc(-c2c(Cl)cccc2Cl)c1C(=O)NCCc1ccc(S(N)(=O)=O)cc1	-2.8	0.1	-1.9	-4.1	i	x	x	x	x	x
O=C(Nc1cccc(C(F)(F)F)c1)c1csc([C@H]2C[C@H](O)[C@@H](CO)O2)n1	-6.3	0.6	-1.9	x	i	x	x	x	x	x
CC(C)OCCCNC(=O)NC(=O)c1ccc(Cl)cc1	-0.7	-3.4	1.0	-1.5	i	x	x	x	x	x
CCCN1CCC(NC(=S)Nc2ccc([N+](=O)[O-])cc2)CC1	5.4	-1.3	4.2	-2.2	i	x	x	x	x	x
COc1ccc(S(=O)(=O)N2CC(O)CC2C(=O)OCc2nc3sc(C)c(C)c3c(=O)[nH]2)cc1 (stereo not drawn)	46.6*	24.7	24.8	32.7*	i	47.3*	64.9*	22.4	-16.9	10.5
Nc1c(C(=O)Nc2nc3ccccc3s2)sc2nc(-c3cccs3)ccc12	29.4	31.0	21.5	29.6*	+	26.5*	38.1*	x	x	x
O=C(c1ccc2ccccc2c1)C1CCCN(S(=O)(=O)c2cccnc2)C1 (stereo not drawn)	-0.6	0.2	1.2	-6.9	i	x	x	x	x	x
Cn1c(N)c(-c2ccccc2)c2ccc([N+](=O)[O-])cc2c1=O	x	98.8*	14.7	84.2*	i	89.0*	91.5*	x	x	x
CCCCn1c(N)c(N(CC)C(=O)c2ccc(C#N)cc2)c(=O)[nH]c1=O	7.7	4.5	4.1	-1.6	i	x	x	x	x	x
Cn1cc(Cc2ccc(C(=O)N3CCOCC3)cn2)c2ccccc21	-9.8	1.0	-4.7	x	i	x	x	x	x	x
SMILES	Rpn11 inh	HNF4A DNA FP	CSN inh	TPT1 inh	Myeloid diff MLP	caTPT1 confirm	RNase T1 counter	Rpn11 confirm	MMP-2 inh	Thrombin FP
Cc1cc(C)nc(SCc2cc(=O)c(OC(=O)c3cc([N+](=O)[O-])ccc3Cl)co2)n1	-9.2	-3.6	4.0	1.0	i	x	x	x	x	x
O=C(Nc1nnc([C@@H]2C[C@H](O)[C@@H](CO)O2)s1)Nc1ccccc1C(F)(F)F	3.7	-1.3	1.9	x	i	x	x	x	x	x
CN1CCN(c2cc(=O)n(Cc3ccc(F)cc3)c(=O)[nH]2)CC1	0.6	-2.3	2.5	-1.8	i	x	x	x	x	x
CN1CCc2c(sc3c2C(=O)NC(c2cn(Cc4ccccc4)c4ccccc24)N3)C1 (stereo not drawn)	56.8*	52.4*	25.7	66.8*	i	74.8*	84.8*	58.9*	7.6	40.9*
Cc1ccccc1N=Cc1cc2c(cc1O)OC(N)=C(C#N)C2c1ccccc1 (stereo not drawn)	66.0*	35.4	13.3	53.0*	i	72.6*	81.6*	95.8*	5.1	93.2*
CCCCC(=O)NC1(C(F)(F)F)C(=O)N(CC(C)C)C2=C1C(=O)CC(C)(C)C2 (stereo not drawn)	0.5	0.8	2.7	-0.4	i	x	x	x	x	x
O=C(O)CC(CC(=O)Nc1nncs1)c1ccccc1 (stereo not drawn)	9.6	-2.8	-1.5	-1.1	i	x	x	x	x	x

Screening data deposited in PubChem by several laboratories.
